Residues, ends and D or L forms follow the SMILES beside them.
Legend:
[1] = (§1) Basolateral to apical fluxes across Caco-2 cell monolayers at 37 degree celsius was studied.; type: ADME, organism-based; conditions: human, read-out: Permeability
Summary of the method: (§2)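 Caco-2 monolayers (passage 46-48) grown on collagen-coated polycarbonate Transwell filters, 21-25 days after seeding at 80 000 cells/cm2; TEER checked the day before. Transport run in HBSS with 25 mM Hepes, pH 7.4, at 37 °C with stirring. Receiver sampled at intervals up to 4 h, radioactivity counted by scintillation. Papp = dQ/dt·1/(AC0), computed separately for bisphosphonate and Pro-Phe parts; mean ± SD.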

[2] = Apical to basolateral fluxes across Caco-2 cell monolayers at 37 degree celsius was studied.; type: ADME, organism-based; conditions: human, read-out: Permeability; summary of the method: as §2
Homo sapiens = species on record: Homo sapiens; assay: as §1; type: ADME, organism-based; summary of the method: as §2
[3] = Bioavailability by the ratios of 14C p.o. /14C i.v. accumulated in urine at 24 hr (dose 10 mg/kg p.o.); type: ADME, organism-based; conditions: eutheria, in vivo, po
Summary of the method: (§3)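 Male Sabra rats, housed in metabolic cages, fasted overnight, dosed by stomach tube at 10 mg/kg bisphosphonate equivalent (n = 6). A 1 mg/kg iv jugular-cannula group served as reference. 14C in tibia or urine measured at 24 h by sample-oxidizer combustion and scintillation counting. F = (amount po × Div)/(amount iv × Dpo) × 100.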

[4] = Bioavailability by the ratios of 14C p.o. /14C i.v. accumulated in bone at 24 hr (dose 10 mg/kg p.o.); type: ADME, organism-based, Bone element; conditions: eutheria, in vivo, po; summary of the method: as §3
[5] = Inhibition of HAP formation, by the compound (1.0 mM) absorbed, was obtained in vitro studies.*: p<0.05; conditions: 1000 µM
Summary of the method: (§4)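 HAP precipitation was run with calcium 3.87 mM and phosphate 2.32 mM (Ca/PO4 1.67) in 0.05 M Tris, pH 7.4. Compound (0.1 or 1 mM) was dissolved in the phosphate solution. After 24 h incubation, filtrate calcium was measured by atomic absorption spectroscopy.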

[6] = Inhibition of HAP formation, by the compound (0.1 mM) absorbed, was obtained in vitro studies.*: p<0.05; conditions: 100 µM; summary of the method: as §4
[7] = (§5) Inhibition of HAP dissolution was determined […] at 0.048 mM concentration *: p<0.05; conditions: 48 µM
Summary of the method: (§6)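 Hydroxyapatite tablets (300 mg, 10 mm), wax-coated so that one face is exposed, were stirred overnight at 37 °C in drug solution (240 or 48 µM in Tris, pH 7.4). They were then moved to acetate buffer, pH 5, at 37 °C. Dissolved calcium was read by atomic absorption at timed points, with the medium replenished after each sample.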

[8] = Inhibition of HAP dissolution was determined […] at 0.24 mM concentration *: p<0.05; conditions: 240 µM; summary of the method: as §6
[9] = as §5; set-up: scale not given: the % may be the effect or the level left; conditions: 48 µM; summary of the method: as §6
[10] = Inhibition of HAP dissolution was determined in […] at 0.24 mM concentration *: p<0.05; set-up: scale not given: the % may be the effect or the level left; conditions: 240 µM; summary of the method: as §6

Papp B→A [1] | Papp A→B [2] | Permeability (Homo sapiens) | Bioavailability [3] | Bioavailability [4] | Initial concentration [5] | Initial concentration [6] | Inhibition [7] | Inhibition [8] | Control [9] | Control [10] | Compound
1.14 ×10⁻⁶ cm/s | 2.29 ×10⁻⁶ cm/s |  |  |  |  |  |  |  |  |  | O=C(O)[C@H](Cc1ccccc1)NC(=O)[C@@H]1CCCN1 (H-Pro-Phe-OH)
 | 0.5 ×10⁻⁶ cm/s | 0.41 ×10⁻⁶ cm/s |  |  |  |  |  |  |  |  | O=C(N[C@@H](Cc1ccccc1)C(=O)NCCC(O)(P(=O)(O)O)P(=O)(O)O)[C@@H]1CCCN1 (stereo in doubt; form 1)
 | 0.23 ×10⁻⁶ cm/s | 0.16 ×10⁻⁶ cm/s | 3.1% | 1.74% |  |  |  |  |  |  | O=C(N[C@@H](Cc1ccccc1)C(=O)NCCCC(O)(P(=O)(O)O)P(=O)(O)O)[C@@H]1CCCN1 (stereo in doubt; form 1)
 | 0.11 ×10⁻⁶ cm/s | 0.09 ×10⁻⁶ cm/s | 3.17% | 1.65% | 40.5% | 83.8% | 79.4% | 59.1% |  |  | O=C(N[C@@H](Cc1ccccc1)C(=O)NCCC(O)(P(=O)(O)O)P(=O)(O)O)[C@@H]1CCCN1 (stereo in doubt; form 2)
 | 1.03 ×10⁻⁶ cm/s | 0.55 ×10⁻⁶ cm/s |  |  |  |  |  |  |  |  | O=C(N[C@@H](Cc1ccccc1)C(=O)NCCCC(O)(P(=O)(O)O)P(=O)(O)O)[C@@H]1CCCN1 (stereo in doubt; form 2)
0.22 ×10⁻⁶ cm/s | 0.26 ×10⁻⁶ cm/s |  |  |  |  |  |  |  |  |  | OC[C@@H](O)[C@@H](O)[C@H](O)[C@H](O)CO [MANNITOL]
0.04 ×10⁻⁶ cm/s | 0.05 ×10⁻⁶ cm/s |  | 1.74% | 0.44% | 46.9% | 63.8% |  |  | 79.4% | 55.7% | NCCC(O)(P(=O)(O)O)P(=O)(O)O [PAMIDRONIC ACID]
